HCV NS3 hel inh = HCV NS3 helicase inhibition. NS3 helicase DNA unwinding, Cy5 molecular beacon fluorescence. inhibition, % at 10.9 µM. 0.56% of 290,000 active;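 active means inhibition above the mean of all tested compounds plus 3 SD, set per campaign, cut at about 35% in these data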
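Compound dosing – single dose, 10.9 µM nominal final, DMSO 0.8% final · System – NS3 helicase fragment of HCV · Buffer or medium – MOPS pH 6.5, MgCl2, DTT, Tween20, BSA · Signal – Cy5 beacon fluorescence read at start and 1 h · Also added – annealed dual-labelled DNA beacon duplex, ATP-started · Schedule – 1 h at 25 °C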
APOBEC3A inh = inhibitors of human APOBEC3A DNA deaminase. recombinant A3A, FAM/TAMRA ssDNA deamination fluorescence. AID 493011. 0.41% of 330,000 active. P31941. inhibition, % at 20 µM;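 active means at least 40% inhibition at 20 µM here, with at most 30% in a related deaminase screen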
HCV core dimer = HCV core protein dimerization inhibition; TR-FRET GST/Flag-core106 dimerization, 1536-well; inhibition, % at 5 µM; 0.33% of 300,000 active; AID 1899;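 active means inhibition above the mean of all tested compounds plus 3 SD, set per screening campaign, cut at about 45% in these data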
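Assay system: tagged HCV core106 pair (GST and Flag); medium: KF-containing HEPES buffer, pH 7.45, DTT, CHAPS, BSA; also added: Eu donor and XL665 acceptor anti-tag antibodies; dosing: 5 µM single dose; timing: compound-protein-antibody incubation 4 h at 22.5 °C; signal: TR-FRET 671 and 617 nm emission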
PRMT1 FP inh = blocks human protein arginine methyltransferase 1. Q99873. 1.3% of 370,000 active. AID 652257. recombinant PRMT1, activity-based probe fluorescence polarization. inhibition, % at 2.79 µM;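 active means inhibition above about 21% made by adding two undisclosed values, limit read from the data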
ABHD5-PLIN5 inh = ABHD5-PLIN5 protein interaction inhibition | Split G. princeps luciferase complementation, luminescence, 4 h | AID 602281 | 0.78% of 360,000 active | inhibition, % at 4 µM;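 active means inhibition above the mean inhibition across every tested compound plus 3 SD, cut at about 22% in these data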
Target sequence (Q00G26 whole entry, looked up): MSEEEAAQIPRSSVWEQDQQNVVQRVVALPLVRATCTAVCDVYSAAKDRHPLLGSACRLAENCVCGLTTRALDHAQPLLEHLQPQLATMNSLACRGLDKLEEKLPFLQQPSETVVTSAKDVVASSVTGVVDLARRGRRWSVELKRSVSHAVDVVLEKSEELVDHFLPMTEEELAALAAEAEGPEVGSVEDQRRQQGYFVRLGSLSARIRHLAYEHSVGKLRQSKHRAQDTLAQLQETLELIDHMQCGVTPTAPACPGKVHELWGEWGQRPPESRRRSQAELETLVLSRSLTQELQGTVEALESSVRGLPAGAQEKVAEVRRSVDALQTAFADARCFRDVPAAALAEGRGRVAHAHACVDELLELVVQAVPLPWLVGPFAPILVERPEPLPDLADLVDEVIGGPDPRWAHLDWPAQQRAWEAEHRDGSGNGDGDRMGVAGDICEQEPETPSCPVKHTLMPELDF
Target sequence (Q8WTS1 whole entry, looked up): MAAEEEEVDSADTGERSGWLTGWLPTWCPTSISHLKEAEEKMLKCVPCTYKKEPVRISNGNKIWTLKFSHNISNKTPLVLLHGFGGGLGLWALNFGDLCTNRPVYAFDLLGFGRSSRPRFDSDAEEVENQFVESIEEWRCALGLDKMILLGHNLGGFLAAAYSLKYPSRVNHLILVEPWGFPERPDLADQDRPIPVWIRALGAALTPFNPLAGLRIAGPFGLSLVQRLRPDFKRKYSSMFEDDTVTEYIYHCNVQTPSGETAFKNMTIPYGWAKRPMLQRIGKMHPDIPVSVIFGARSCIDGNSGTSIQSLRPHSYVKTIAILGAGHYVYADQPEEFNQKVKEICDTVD
APOBEC3G inh = blocks human APOBEC3G single-stranded DNA deamination. 0.28% of 330,000 active. recombinant A3G, ssDNA deamination FAM/TAMRA fluorescence. Q9HC16. inhibition, % at 20 µM;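 active means inhibition of at least 40% at 20 µM, with no more than 30% in the related APOBEC3A deaminase screen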
NS3 helicase cf = HCV NS3 helicase inhibition, confirmation assay. shares compounds with HCV NS3 hel inh. NS3 helicase DNA unwinding, Cy5 molecular beacon fluorescence. inhibition, % at 10.9 µM. 31% of 1,600 active;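 active means inhibition above the mean of all tested compounds plus 3 SD, cutoff set per campaign, cut at about 36% in these data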
DNA FID counter = counter-screen for HCV NS3 helicase inhibitors: DNA intercalator displacement; shares compounds with HCV NS3 hel inh; DNA fluorescent intercalator displacement, fluorescence; inhibition, % at 7.9 µM; 4% of 1,600 active; AID 1945; in the data active means inhibition above about 37%;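 further: higher means more displacement of ethidium bromide from the DNA hairpin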
FID counter DR = DNA intercalator displacement in dose response | shares compounds with HCV NS3 hel inh | fluorescent intercalator displacement from DNA, fluorescence | IC50, µM | 120 tested, under 10 active; call rule not given here
Numbers stand for hits; . = inactive; / = not tested or not shown. In the library only some 2.9% were active in any assay of this set; here they are far more common.

SMILES	HCV NS3 hel inh	APOBEC3A inh	HCV core dimer	PRMT1 FP inh	ABHD5-PLIN5 inh	APOBEC3G inh	NS3 helicase cf	DNA FID counter	others
CCCC(=O)Nc1cccc(NC(=O)c2ccc([N+](=O)[O-])cc2Cl)c1	53	.	.	.	.	.	.	.
O=C(CSc1nnc(-c2ccco2)c(-c2ccco2)n1)c1ccccc1	41	.	.	65	.	.	91	45
COc1ccc2ccccc2c1C1CC(=O)N2CN(Cc3ccco3)CSC2=C1C#N (stereo not drawn)	47	.	.	.	.	.	46	.
COc1ccc(CCC(=O)N2c3ccccc3N=C(c3ccc(C(F)(F)F)cc3)C2C(=O)NC2CCCC2)cc1 (stereo not drawn)	/	/	/	.	.	/	/	/
COc1cc(/C=C(\C#N)C(=O)Nc2ccc(C(=O)O)cc2)ccc1OC(=O)c1cccc(F)c1	47	.	.	.	.	.	63	.
O=C(NNC1CC(=O)N(c2ccc(Cl)cc2)C1=O)c1ccccc1Cl (stereo not drawn)	37.9	.	.	.	.	.	.	.
N#Cc1cc(F)cc(OCCCN2CCC(C(O)(c3ccccc3)c3ccccc3)CC2)c1	/	/	/	.	/	/	/	/
CN(Cc1ccccc1)C(=O)COC(=O)c1ccc(Br)o1	/	.	/	.	.	.	/	/
O=C(CC1Nc2cccc3cccc(c23)NC1=O)Nc1ccccc1 (stereo not drawn)	67	.	.	.	.	.	.	.
COc1ccc(C=O)c(-c2c(-c3ccccc3OC)sc3ccccc23)c1	/	/	/	.	.	/	/	/
CCOC(=O)C1C(=O)NC(c2ccccc2)=NC1c1ccc(O)c(OC)c1 (stereo not drawn)	56	.	.	.	.	.	.	.
CC(=O)Nc1ccc(/C=C2\Sc3ccccc3C2=O)cc1	.	.	.	.	.	.	/	/
COc1ccc(/C=c2\s/c(=C/C(=O)c3ccc(C)cc3)[nH]c2=O)cc1OC	59	.	.	.	.	.	.	.
COCCCn1c(O)c(/C=C2\N=C(C#N)C(=Nc3ccc(C)cc3)O2)sc1=S	.	.	.	.	.	.	/	/
COc1cc(/C=C2/C(=O)NN(c3cccc(C)c3)C2=O)ccc1OC(=O)c1ccco1	40	.	.	.	.	.	.	.
COc1ccc(C2CC(c3c(O)cc(C)oc3=O)=NCCS2)c(OC)c1 (stereo not drawn)	.	.	.	/	.	.	/	/
CCOC(=O)c1c(S(=O)(=O)NCCc2ccc(OC)c(OC)c2)c(C)n(C)c1C	39	.	.	.	.	.	.	.
BrC(=C\c1ccccc1)/C=N/Nc1ccc2nncn2n1	.	.	.	.	.	.	/	/
CCn1c(SCC(=O)c2ccc3c(c2)OCCO3)nnc1-c1ccco1	48	.	.	.	.	.	.	.
COc1ccc(CCN(C)C(=O)c2cc(S(=O)(=O)N3CCCCC3)ccc2Cl)cc1OC	/	.	.	.	.	.	/	/
COc1ccc(Br)cc1S(=O)(=O)NCCc1cccs1	/	.	/	.	.	.	/	/
Cc1cc(N)ccc1-n1nc2ccccc2n1	/	.	.	.	.	.	/	/
O=C(NCc1ccccc1)[C@@H]1CCCN1C(=O)[C@@H](NS(=O)(=O)c1ccc(F)cc1F)c1ccccc1	/	/	/	.	/	/	/	/
Oc1c(Br)cc(Br)cc1/C=N/Nc1ccc(Cl)nn1	41	/	.	.	.	/	.	.
COc1ccc(C(=S)N2CCNCC2)cc1	.	.	.	.	.	.	/	/
SMILES	HCV NS3 hel inh	APOBEC3A inh	HCV core dimer	PRMT1 FP inh	ABHD5-PLIN5 inh	APOBEC3G inh	NS3 helicase cf	DNA FID counter	others
C[C@@H](CN=[N+]=[N-])CN1CC[C@H](O)CCC1=O	37.5	.	.	.	.	.	.	.
COC(=O)c1ccc(N2NC(=O)/C(=C/c3ccc(OC)c(OC)c3)C2=O)cc1	40	.	.	.	.	.	.	.
O=C(/C=C/c1ccco1)Nc1nc(-c2ccc(F)c(F)c2)cs1	54	.	.	/	/	.	.	.
Cc1ccc(C(=O)NC(=S)Nc2cccc(-c3nc4ccccc4s3)c2)cc1	.	.	.	.	.	.	/	/
Nc1ccc(C(CC(=O)O)n2cccc2)cc1 (stereo not drawn)	52.0	.	.	.	.	.	.	.
Cc1ccc(N2C(=O)CC(N(O)C3CC(=O)N(c4ccc(C)cc4)C3=O)C2=O)cc1 (stereo not drawn)	38	.	.	.	.	.	.	.
COc1ccccc1-n1c(SCc2cc(=O)oc3cc(O)ccc23)nc2ccccc2c1=O	.	.	.	.	.	.	/	/
O=C(O)CN1C(=O)/C(=C\c2cc(Br)ccc2OCc2ccc(Cl)cc2)SC1=S	38.9	/	/	.	.	/	67.1	59.2
O=C(O)CCCCCCCCCCCc1ccccc1	38	.	.	.	.	.	70	.
COc1ccc(-c2c(C#N)c(SCC(=O)c3cc4ccccc4oc3=O)nc(C)c2C(=O)Nc2ccccc2)cc1	52	.	.	.	.	.	.	.
Cc1cccc(C(=O)OCC(=O)NC2CC2)c1O	/	.	/	.	.	.	/	/
CC(=O)C1=C(O)C(=O)N(c2ccc(Br)cc2)C1c1cccc(F)c1 (stereo not drawn)	37	.	.	.	.	.	.	.
CCN=c1scc(C)n1/N=C/c1cc(Br)c(O)c(Br)c1	.	.	.	.	.	.	/	/
Cc1ccccc1Nc1nc(N)nc(COC(=O)c2ccco2)n1	/	.	/	.	.	.	/	/
O=C(Nc1ccc2ccccc2c1)OC1CCS(=O)(=O)C1 (stereo not drawn)	/	/	/	.	.	/	/	/
COc1ccc(C(NC(=O)/C=C\c2ccco2)c2ccc(OC)c(OC)c2)cc1 (stereo not drawn)	37	.	.	.	22	.	.	.
COc1ccc2nc(C)cc(SCC(=O)N/N=C/c3cccc4ccccc34)c2c1	.	.	.	.	.	.	/	/
C#CCOc1ccc(/C=C2/C(=O)NN(c3ccc(F)cc3)C2=O)cc1OC	39	.	.	.	.	.	.	.
O=C(O)CCC(=O)N1N=C(c2c(-c3ccccc3)c3cc(Cl)ccc3[nH]c2=O)CC1c1cccs1 (stereo not drawn)	37	.	.	.	.	.	90	.
O=C(c1ccc2nc(-c3ccco3)c(-c3ccco3)nc2c1)N1CCN(c2ncccn2)CC1	53	.	62	35	.	.	84	.	FID counter DR=.
CC(C)Cn1c(SCC(=O)c2ccc(Cl)s2)nnc1-c1ccco1	39	.	.	.	.	.	.	.

Screening results deposited in PubChem BioAssay by several laboratories.
